Assay results from ChEMBL document CHEMBL4725276, “Strategies towards potent trypanocidal drugs: Application of Rh-catalyzed [2 + 2 + 2] cycloadditions, sulfonyl phthalide annulation and nitroalkene reactions for the synthesis of substituted quinones and their evaluation against Trypanosoma cruzi” (Bioorg Med Chem, 2020).

How the values were obtained:
Trypanosoma cruzi [1] = experiment: Trypanocidal activity against Trypanosoma cruzi Y strain bloodstream trypomastigotes isolated from infected Albino Swiss mouse assessed as lysis of parasite in presence of 5 % mouse blood incubated for 24 hrs by Neubauer chamber method; assay type: functional, organism-based
In short: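 Y-strain bloodstream trypomastigotes were isolated from infected mice at peak parasitemia by differential centrifugation and suspended at 10x10⁶ parasites/mL in DMES. They were mixed 1:1 with compound prepared at 2x final (DMSO final ≤0.1%) and incubated 24 h at 4 °C with 5% mouse blood, with benznidazole as control.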

[2] = Selectivity index, ratio of LD50 for cytotoxicity against albino Swiss mouse peritoneal macrophages to IC50 for Trypanocidal activity against Trypanosoma cruzi Y strain bloodstream trypomastigotes isolated from infected albino Swiss mouse in presence of 5 % mouse blood; assay type: toxicity; details: read-out: Selectivity Index
In short: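 Combines the macrophage LD₅₀/24 h with the trypanocidal IC₅₀/24 h, parasite assay run in 5% mouse blood at 4 °C. Y strain bloodstream trypomastigotes from infected Albino Swiss mice (peak parasitemia, differential centrifugation) were suspended at 10x10⁶/mL in DMES. They were mixed 1:1 with compound at twice the final concentration (DMSO ≤0.1% final) for 24 h. Neubauer chamber counts; IC₅₀ is 50% lysis; mean ± SD of at least three independent experiments.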

[3] = Cytotoxicity against albino Swiss mouse Peritoneal macrophages in presence of 5 % mouse blood incubated for 24 hrs by PrestoBlue dye based fluorescence assay; assay type: cell-based, Peritoneal macrophage; details: read-out: LD50
In short: (§1)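 Primary peritoneal macrophages from Albino Swiss mice, 2.5 x 10⁴ cells/well in RPMI-1640 (pH 7.2, 10% foetal bovine serum, 2 mM glutamine), preincubated 24 h at 37 °C. Treated in fresh supplemented medium for 24 h at 37 °C. PrestoBlue added, 2 h incubation, read at 560 and 590 nm. LC₅₀/24 h is the concentration damaging 50% of cells, from reduction relative to untreated cells.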

[4] = Selectivity index, ratio of LD50 for cytotoxicity against albino Swiss mouse peritoneal macrophages to IC50 for Trypanocidal activity against Trypanosoma cruzi Y strain bloodstream trypomastigotes isolated from infected albino Swiss mouse in absence of mouse blood; assay type: toxicity; details: read-out: Selectivity Index
In short: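 Combines the macrophage LD₅₀/24 h with the trypanocidal IC₅₀/24 h, parasite assay run without blood at 37 °C. Y strain bloodstream trypomastigotes were taken from infected Albino Swiss mice at peak parasitemia by differential centrifugation, at 10x10⁶/mL in DMES. They were mixed 1:1 with compound at twice the final concentration (DMSO ≤0.1% final) for 24 h. Neubauer counts; IC₅₀ is 50% lysis.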

Trypanosoma cruzi [5] = experiment: Trypanocidal activity against Trypanosoma cruzi Y strain bloodstream trypomastigotes isolated from infected Albino Swiss mouse assessed as lysis of parasite in absence of mouse blood incubated for 24 hrs by Neubauer chamber method; assay type: functional, organism-based
In short: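 Bloodstream trypomastigotes (Y strain) were taken from mice at peak parasitemia by differential centrifugation and resuspended at 10x10⁶/mL in DMES. Equal volumes of suspension and compound at twice final concentration (DMSO final ≤0.1%) were incubated 24 h at 37 °C with no blood added, with benznidazole as control.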

Trypanosoma cruzi [6] = experiment: Potency index, ratio of benznidazole IC50 to compound IC50 for trypanocidal activity against Trypanosoma cruzi Y strain bloodstream trypomastigotes isolated from infected Albino Swiss mouse assessed as lysis of parasite in presence of 5 % mouse blood incubated for 24 hrs by Neubauer chamber method; assay type: functional
[7] = Cytotoxicity against albino Swiss mouse Peritoneal macrophages in absence of mouse blood incubated for 24 hrs in absence of mouse blood by PrestoBlue dye based fluorescence assay; assay type: cell-based, Peritoneal macrophage; details: read-out: LD50; in short: as §1

Row | SMILES | IC50 (Trypanosoma cruzi [1]) | also measured
1 | COC(=O)C1(C(=O)OC)Cc2c(O)c3c(c(O)c2C1)C(=O)C(OC)=CC3=O | > 500 µM | 
2 | COc1ccc(-c2cn(-c3ccc(F)cc3)c3c2C(=O)c2ccccc2C3=O)cc1 | > 500 µM | 
3 | COc1ccc(-n2cc(-c3ccccc3)c3c2C(=O)c2ccccc2C3=O)cc1 | > 500 µM | 
4 | Cc1cc2oc3c(c2cc1C)C(=O)c1ccccc1C3=O | > 500 µM | 
5 | Cc1ccc2oc3c(c2c1)C(=O)c1ccccc1C3=O | > 500 µM | 
6 | Cc1ccc(-c2cn(-c3ccc(C)cc3)c3c2C(=O)c2ccccc2C3=O)cc1 | > 500 µM | 
7 | COC(=O)C1(C(=O)OC)Cc2cc3c(cc2C1)C(=O)C(Cl)=CC3=O | 56.6 µM | selectivity ratio [2]: 0.09; CC50 at 24 h [3]: 5 µM
8 | CCCCc1c2c(c(CCCC)c3c1C(=O)C=CC3=O)CN(S(=O)(=O)c1ccc(C)cc1)C2 | > 500 µM | 
9 | COC(=O)C1(C(=O)OC)Cc2c(c(-c3ccccc3)c3c(c2-c2ccccc2)C(=O)C=CC3=O)C1 | 2.5 µM | selectivity ratio [4]: 3.7; selectivity ratio [2]: 0.6; CC50 at 24 h [3]: 1.6 µM; IC50 (Trypanosoma cruzi [5]): 0.44 µM
10 | COC(=O)C1(C(=O)OC)Cc2cc3c(c(O)c2C1)C(=O)C=C(OC)C3=O | > 500 µM | 
11 | COc1ccc(-c2coc3c2C(=O)c2ccccc2C3=O)cc1 | > 500 µM | 
12 | O=C1c2ccccc2C(=O)c2c(-c3cccs3)coc21 | > 500 µM | 
13 | CCCCn1cc(-c2ccc(Cl)cc2)c2c1C(=O)c1ccccc1C2=O | > 500 µM | 
14 | O=C1C=CC(=O)c2cc3c(cc21)CCC3 | 49.2 µM | selectivity ratio [2]: 0.03; CC50 at 24 h [3]: 1.7 µM; Ratio IC50 (Trypanosoma cruzi [6]): 2
15 | CC(=O)CCC1=C(c2ccco2)C(=O)c2ccccc2C1=O | > 500 µM | 
16 | COC(=O)C1(C(=O)OC)Cc2cc3c(c(CO[Si](C)(C)C(C)(C)C)c2C1)C(=O)C=CC3=O | > 500 µM | 
17 | COC(=O)C1(C(=O)OC)Cc2cc3c(cc2C1)C(=O)C(I)=CC3=O | 51.3 µM | selectivity ratio [2]: 0.03; CC50 at 24 h [3]: 1.6 µM
18 | COc1ccc(-n2cc(-c3ccco3)c3c2C(=O)c2ccccc2C3=O)cc1 | > 500 µM | 
19 | COc1ccc(-n2cc(-c3ccc(F)cc3)c3c2C(=O)c2ccccc2C3=O)cc1 | > 500 µM | 

Row | SMILES | IC50 (Trypanosoma cruzi [1]) | also measured
20 | O=C1C=CC(=O)c2cc3c(cc21)COC3 | 193 µM | 
21 | COC(=O)C1(C(=O)OC)Cc2c(C)c3c(c(C)c2C1)C(=O)C=CC3=O | > 500 µM | 
22 | COC1=CC(=O)c2cc3c(c(-c4ccc5c(c4)OCO5)c2C1=O)COC3=O | > 500 µM | 
23 | COc1ccc(-c2cn(-c3ccc(Cl)cc3)c3c2C(=O)c2ccccc2C3=O)cc1 | > 500 µM | 
24 | COC(=O)C1(C(=O)OC)Cc2cc3c(cc2C1)C(=O)C=CC3=O | 51.5 µM | selectivity ratio [2]: 0.03; CC50 at 24 h [3]: 1.6 µM
25 | COC(=O)C1(C(=O)OC)Cc2cc3c(c(C(=O)O)c2C1)C(=O)C=CC3=O | > 500 µM | 
26 | CC(=O)CCC1=C(c2ccc(F)cc2)C(=O)c2ccccc2C1=O | 114 µM | CC50 at 24 h [3]: 65.4 µM
27 | COC(=O)C1(C(=O)OC)Cc2cc3c(cc2C1)C(=O)C(c1ccccc1)=CC3=O | 369 µM | 
28 | O=C1C=CC(=O)c2c1cc1oc3ccccc3c1c2-c1ccccc1 | 247 µM | 
29 | O=C1c2ccccc2C(=O)c2c(-c3ccc(Br)cc3)coc21 | > 500 µM | 
30 | COc1ccc(-n2cc(-c3ccc(C)cc3)c3c2C(=O)c2ccccc2C3=O)cc1 | > 500 µM | 
31 | COc1ccc2oc3c(c2c1)C(=O)c1ccccc1C3=O | > 500 µM | 
32 | COC(=O)C1(C(=O)OC)Cc2cc3c(cc2C1)C(=O)C(C)=C(C)C3=O | > 500 µM | 
33 | Cc1ccc(-c2cn(-c3ccc(Br)cc3)c3c2C(=O)c2ccccc2C3=O)cc1 | > 500 µM | 
34 | COC(=O)C1(C(=O)OC)Cc2c(c(-c3ccc(F)cc3)c3c(c2-c2ccc(F)cc2)C(=O)C=CC3=O)C1 | 3.3 µM | selectivity ratio [4]: 9.3; selectivity ratio [2]: 0.89; CC50 at 24 h [3]: 3 µM; IC50 (Trypanosoma cruzi [5]): 0.32 µM
35 | COC(=O)C1(C(=O)OC)Cc2cc3c(cc2C1)C(=O)C(OC)=CC3=O | > 500 µM | 
36 | COC(=O)C1(C(=O)OC)Cc2cc3c(cc2C1)C(=O)c1ccccc1C3=O | > 500 µM | 
37 | CCOc1cccc2c3c(oc12)C(=O)c1ccccc1C3=O | > 500 µM | 
38 | COC(=O)C1(C(=O)OC)Cc2cc3c(cc2C1)C(=O)C(N(C)c1ccccc1)=CC3=O | > 500 µM | 

Row | SMILES | IC50 (Trypanosoma cruzi [1]) | also measured
39 | COc1ccc(C2=C(CCC(C)=O)C(=O)c3ccccc3C2=O)cc1 | 109 µM | selectivity ratio [2]: 1.38; CC50 at 24 h [3]: 79 µM
40 | Cc1ccc(S(=O)(=O)N2Cc3cc4c(cc3C2)C(=O)C=CC4=O)cc1 | > 500 µM | 
41 | COC(=O)C1(C(=O)OC)Cc2cc3c(cc2C1)C(=O)C(c1ccccc1OC)=CC3=O | 102 µM | 
42 | COC(=O)C1(C(=O)OC)Cc2cc3c(cc2C1)C(=O)C(c1ccccc1Br)=CC3=O | 51.5 µM | selectivity ratio [2]: 0.07; CC50 at 24 h [3]: 3.8 µM
43 | CCCCc1c2c(cc3c1C(=O)C=CC3=O)CC(C(=O)OC)(C(=O)OC)C2 | 64.4 µM | selectivity ratio [2]: 0.07; CC50 at 24 h [3]: 4.2 µM
44 | Cc1ccc(S(=O)(=O)n2c3ccccc3c3c(-c4ccccc4)c4c(cc32)C(=O)C=CC4=O)cc1 | 122 µM | 
45 | COC(=O)C1(C(=O)OC)Cc2cc3c(cc2C1)C(=O)C(c1ccc(C(F)(F)F)cc1)=CC3=O | 362 µM | 
46 | CSc1ccc(-c2coc3c2C(=O)c2ccccc2C3=O)cc1 | > 500 µM | 
47 | COc1ccc(-c2cn(-c3ccc(OC)cc3)c3c2C(=O)c2ccccc2C3=O)cc1 | > 500 µM | 
48 | O=C1c2ccccc2C(=O)c2c(-c3ccccc3[N+](=O)[O-])coc21 | > 500 µM | 
49 | O=C1c2ccccc2C(=O)c2c1oc1ccccc21 | > 500 µM | 
50 | O=C(Cn1ccnc1[N+](=O)[O-])NCc1ccccc1 [BENZNIDAZOLE] |  | IC50 (Trypanosoma cruzi [5]): 8.8 µM; CC50 at 24 h [7]: > 1000 µM
51 | COC(=O)C1(C(=O)OC)Cc2cc3c(cc2C1)C(=O)C(Br)=CC3=O | 150 µM | 
52 | COC(=O)C1(C(=O)OC)Cc2c(c(-c3ccc(OC)cc3)c3c(c2-c2ccc(OC)cc2)C(=O)C=CC3=O)C1 | 2.3 µM | selectivity ratio [4]: 13.9; selectivity ratio [2]: 0.81; CC50 at 24 h [3]: 1.9 µM; IC50 (Trypanosoma cruzi [5]): 0.14 µM
53 | O=C1c2ccccc2C(=O)c2c(-c3ccc(F)cc3)coc21 | > 500 µM | 
54 | Cc1ccc(-c2cn(-c3cccc(Br)c3)c3c2C(=O)c2ccccc2C3=O)cc1 | > 500 µM | 
55 | COc1ccc(-n2cc(-c3ccc(Cl)cc3)c3c2C(=O)c2ccccc2C3=O)cc1 | > 500 µM | 
56 | COc1ccc(-c2cn(-c3ccccc3)c3c2C(=O)c2ccccc2C3=O)cc1 | > 500 µM | 
